How the values were obtained:
[1] = Inhibition of hedgehog signaling pathway in mouse NIH/3T3 cells after 48 hrs by Gli-luciferase reporter gene assay; type: cell-based; settings: NIH3T3, 48 h
Method in brief: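 NIH3T3 cells stably carrying Gli-luciferase reporter, kept in DMEM/10% FBS with 500 µg/mL G418, seeded at 7.5 × 10³ cells/well on collagen-coated plates overnight at 37 °C, 5% CO2; then recombinant mouse Shh-N plus compound (final 0.03–1000 nM, 5.8% FBS), n = 4 wells, 48 h; luciferase read with Bright-Glo; 0.1% DMSO ± 1 µg/mL Shh-N as controls; IC50 mean of four.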

[2] = In vivo inhibition of Gli1 mRNA expression in mouse bearing human PAN-04 cells assessed as expression level at 25 mg/kg, po bid after 24 hrs by qPCR analysis relative to control; type: functional
Method in brief: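 Nude mice bearing human primary pancreatic tumor PAN-04 given compound orally twice daily at 25 mg/kg; tumors excised 24 h after first dose, stored in RNAlater; mouse stromal Gli1 mRNA quantified with mouse Gli1 and mouse GAPDH probe sets; expressed relative to controls.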

[3] = AUC (0 to 8 hrs) in non-fasted mouse at 10 mg/kg, po cassette dosing by LC/MS/MS analysis; type: ADME, organism-based; design: dose 10 mg/kg, time < 8 hr, route oral; settings: in vivo
Method in brief: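 Single 10 mg/kg oral cassette dose to nonfasted mice; blood sampled, plasma separated by centrifugation, deproteinized with MeCN containing internal standard, supernatant diluted in 10 mmol/L HCOONH4/0.2% formic acid–MeCN with 0.2% formic acid (9:1), recentrifuged, concentrations quantified by LC/MS/MS; AUC from 0 to 8 h.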

| SMILES | IC50 [1] [nM] | Gli1 mRNA expression relative to control [2] [%] | AUC(0-t) at 8 h [3] [ng·h/mL] |
| --- | --- | --- | --- |
| CCc1nc2c(cc1NC(=O)c1ccccc1)c(OCC(F)(F)F)c(C(=O)NC1CCN(C(=O)CO)CC1)n2C | 3.6 | 24 | 10800 |
| CCc1nc2c(c(OCC(F)(F)F)c(C(=O)NC3CCN(C(=O)CO)CC3)n2C)c(=O)n1CC(=O)c1ccccc1 | 6.2 |  |  |
| CCc1cc2c(c(OCC(F)(F)F)c(C(=O)NC3CCN(C(=O)CO)CC3)n2C)c(=O)n1CC(=O)c1ccccc1 [TAK-441] | 4.4 | 4 | 28300 |
| CCc1cc2c(nc1NC(=O)c1ccccc1)c(OCC(F)(F)F)c(C(=O)NC1CCN(C(=O)CO)CC1)n2C | 3.9 | 87 | 984 |
| CCc1nc2c(nc1NC(=O)c1ccccc1)c(OCC(F)(F)F)c(C(=O)NC1CCN(C(=O)CO)CC1)n2C | 3.1 | 57 | 925 |
| CCc1cc2c(cc1NC(=O)c1ccccc1)c(OCC(F)(F)F)c(C(=O)NC1CCN(C(=O)CO)CC1)n2C | 2.6 | 50 | 1270 |
| CCc1nc2c(cc1CC(=O)c1ccccc1)c(OCC(F)(F)F)c(C(=O)NC1CCN(C(=O)CO)CC1)n2C | 46 |  |  |
